Test results: ChEMBL document CHEMBL1137728, “Synthesis of novel thiazolone-based compounds containing pyrazoline moiety and evaluation of their anticancer activity” (2009)

Assays:
Format in all cases: functional
HT-29 = assay: Growth inhibition of human HT-29 cells after 48 hrs by SRB assay; conditions: HT-29, 48 h
Method in brief: (§1)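 NCI five-dose screen across about 60 human tumour cell lines, at 10-fold dilutions from 10^-4 to 10^-8 M with 48 h continuous exposure, read by SRB. Percent growth used time-zero, untreated control and treated absorbances. GI50 was the concentration giving 50% lower net protein increase than controls. Values beyond the tested range were reported as more or less than the maximum or minimum concentration.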

SNB-75 = assay: Growth inhibition of human SNB75 cells after 48 hrs by SRB assay; conditions: SNB-75, 48 h; method in brief: as §1
SK-MEL-28 = assay: Growth inhibition of human SK-MEL-28 cells after 48 hrs by SRB assay; conditions: SK-MEL-28, 48 h; method in brief: as §1
SK-MEL-5 [1] = assay: Growth inhibition of human SK-MEL-5 cells after 48 hrs by SRB assay; conditions: SK-MEL-5, 48 h; method in brief: as §1
UACC-62 = assay: Growth inhibition of human UACC62 cells after 48 hrs by SRB assay; conditions: UACC-62, 48 h; for TGI: read-out: pTGI (converted); method in brief: as §1
SK-MEL-5 [2] = assay: Anticancer activity against human SK-MEL-5 cells assessed as cell growth at 10 uM after 48 hrs by SRB assay; conditions: SK-MEL-5, 48 h, read-out: Activity
Method in brief: (§2)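 US NCI one-dose screen across about 60 human tumour cell lines. A single concentration of 10^-5 M was applied with 48 h continuous exposure. The end point was sulforhodamine B protein staining, read spectrophotometrically. Results are given as percent growth of treated cells relative to untreated controls.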

[3] = Anticancer activity against human NCI60 cells assessed as cell growth at 10 uM after 48 hrs by SRB assay; conditions: NCI60, 48 h, read-out: Activity; method in brief: as §2
HL-60(TB) = assay: Growth inhibition of human HL-60(TB) cells after 48 hrs by SRB assay; conditions: HL-60, 48 h
Method in brief: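 Five-dose NCI-60 assay at 10-fold dilutions, 10^-4 to 10^-8 M, 48 h continuous exposure; SRB protein staining. Absorbance at time zero, untreated control and each concentration gives percent growth. GI50 is the concentration giving 50% lower net protein increase than controls. Values beyond the range tested are reported as above or below the extreme concentration.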

[4] = Growth inhibition of human […] cells after 48 hrs by SRB assay; conditions: for TGI: read-out: pTGI (converted); method in brief: as §1
MOLT-4 = assay: Anticancer activity against human MOLT4 cells assessed as cell growth at 10 uM after 48 hrs by SRB assay; conditions: MOLT-4, 48 h, read-out: Activity; method in brief: as §2
HCT-15 = assay: Growth inhibition of human HCT15 cells after 48 hrs by SRB assay; conditions: HCT-15, 48 h; method in brief: as §1
KM12 = assay: Growth inhibition of human KM12 cells after 48 hrs by SRB assay; conditions: KM12, 48 h; method in brief: as §1
U-251 = assay: Growth inhibition of human U251 cells after 48 hrs by SRB assay; conditions: U-251, 48 h; method in brief: as §1
IGROV-1 = assay: Growth inhibition of human IGROV1 cells after 48 hrs by SRB assay; conditions: IGROV-1, 48 h; method in brief: as §1
786-0 = assay: Growth inhibition of human 786-0 cells after 48 hrs by SRB assay; conditions: 786-0, 48 h; method in brief: as §1
SN12C = assay: Growth inhibition of human SN12C cells after 48 hrs by SRB assay; method in brief: as §1
NCI/ADR-RES = assay: Growth inhibition of human NCI/ADR-RES cells after 48 hrs by SRB assay; method in brief: as §1
CCRF-CEM [5] = assay: Growth inhibition of human CCRF-CEM cells after 48 hrs by SRB assay; method in brief: as §1
HOP-62 = assay: Growth inhibition of human HOP62 cells after 48 hrs by SRB assay; conditions: HOP-62, 48 h; method in brief: as §1
HOP-92 = assay: Growth inhibition of human HOP92 cells after 48 hrs by SRB assay; conditions: HOP-92, 48 h; method in brief: as §1
CCRF-CEM [6] = assay: Anticancer activity against human CCRF-CEM cells assessed as cell growth at 10 uM after 48 hrs by SRB assay; conditions: read-out: Activity; method in brief: as §2

SMILES: O=C1N=C(N2N=C(c3ccccc3)CC2c2ccccc2O)/C(=C/c2ccc(O)cc2)S1 (stereo not drawn)
- GI50 (HT-29): 1910 nM
- GI50 (SNB-75): 1950 nM
- TGI (SNB-75; read-out: pTGI (converted)): 5.25 µM
- GI50 (SK-MEL-28): 1780 nM
- GI50 (SK-MEL-5 [1]): 1700 nM
- TGI (SK-MEL-5 [1]; read-out: pTGI (converted)): 3.31 µM
- GI50 (UACC-62): 1700 nM
- TGI (UACC-62): 3.31 µM
- growth at 10 µM (SK-MEL-5 [2]): -96.3%
- growth at 10 µM [3]: 1.13%
- GI50 (HL-60(TB)): 1660 nM
- TGI (HL-60(TB); read-out: pTGI (converted)): 4.9 µM
- GI50 [4]: 1860 nM
- TGI [4]: 4.47 µM

SMILES: O=C1CSC(N2N=C(c3ccccc3)CC2c2ccccc2O)=N1 (stereo not drawn)
- growth at 10 µM (MOLT-4): -61.5%
- growth at 10 µM [3]: 101%

SMILES: O=C1N=C(N2N=C(c3ccccc3)CC2c2ccccc2O)/C(=C/c2ccccc2)S1 (stereo not drawn)
- GI50 (HCT-15): 1510 nM
- TGI (HCT-15; read-out: pTGI (converted)): 2950 nM
- GI50 (KM12): 1620 nM
- TGI (KM12; read-out: pTGI (converted)): 4.47 µM
- GI50 (U-251): 1550 nM
- TGI (U-251; read-out: pTGI (converted)): 2880 nM
- GI50 (UACC-62): 1620 nM
- TGI (UACC-62): 2.95 µM
- GI50 (IGROV-1): 2000 nM
- TGI (IGROV-1; read-out: pTGI (converted)): 4.47 µM
- GI50 (786-0): 1820 nM
- TGI (786-0; read-out: pTGI (converted)): 3.89 µM
- GI50 (SN12C): 1700 nM
- TGI (SN12C; read-out: pTGI (converted)): 3.09 µM
- GI50 (NCI/ADR-RES): 1820 nM
- GI50 (CCRF-CEM [5]): 1910 nM
- TGI (CCRF-CEM [5]; read-out: pTGI (converted)): 4.57 µM
- GI50 [4]: 1550 nM
- TGI [4]: 3.24 µM
- GI50 (HOP-62): 1620 nM
- TGI (HOP-62; read-out: pTGI (converted)): 3.47 µM
- GI50 (HOP-92): 1550 nM
- TGI (HOP-92; read-out: pTGI (converted)): 4.47 µM

SMILES: O=C1N=C(N2N=C(c3ccccc3)CC2c2ccccc2O)S/C1=C\c1ccc(Cl)cc1 (stereo not drawn)
- growth at 10 µM [3]: 98.3%
- growth at 10 µM (CCRF-CEM [6]): -25%

SMILES: O=C1N=C(N2N=C(c3ccccc3)CC2c2ccccc2O)CS1 (stereo not drawn)
- growth at 10 µM [3]: 83.6%
- growth at 10 µM (CCRF-CEM [6]): -5.39%
